Screens as filed in PubChem BioAssay.
Only a selection was taken, and hits are over-represented in it overall.
Avidin fluor = avidin bead compound fluorescence profile. actives 0.38% (n = 220,000). AID 1775. fluorescence (KMESF) at 10 µM. Avidin beads, compound fluorescence 488/530 nm, flow cytometry; stronger effect = higher value; in the data active = fluorescence above about 47
ABCG2 block = blocks JC-1 efflux by human ABCG2 transporter; inhibition, % at 6.6 µM; AID 1325; IgMXP3 cells, flow cytometry; actives 0.1% (n = 190,000);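 active = inhibition above 80%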;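 note: 0% = DMSO and 100% = nicardipine control wells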
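Test system: IgMXP3 cells (ABCG2) mixed with DDAO far-red-labelled CCRF-Adr cells (ABCB1). Reagent: JC-1 transporter substrate. Compound dosing: single test compound dose, 6.6 µM final. Times: 10 min compound exposure, 25 °C. Detection: flow cytometry of retained JC-1 fluorescence. Read-out basis: efflux inhibition in percent versus controls. Controls: nicardipine and DMSO wells.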
ABCB1 inh = blocks JC-1 efflux by human ABCB1 transporter; P08183; CCRF-Adr cells, flow cytometry; inhibition, % at 6.6 µM; actives 0.067% (n = 190,000); AID 1326; in the data active = inhibition above about 40%;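 note: 0% = vehicle and 100% = reference inhibitor; higher value means more JC-1 retained so stronger ABCB1 efflux block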
GSH bead fluor = GSH bead compound fluorescence profile; GSH beads flow cytometry, compound fluorescence 488/530 nm; stronger effect = higher value; fluorescence (KMESF) at 10 µM; actives 0.25% (n = 190,000); in the data active = fluorescence above about 89;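 note: glutathione beads carrying GST-tagged Bcl family fusion proteins plus one bare bead set; values are compound well signal with DMSO vehicle wells as background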
PKD1 inh = inhibitors of human PKD1 kinase; Q15139; PKD1 kinase fluorescence polarization assay; inhibition, % (no concentration beside the values); actives 0.056% (n = 200,000)
Target sequence (Q15139 whole entry, looked up): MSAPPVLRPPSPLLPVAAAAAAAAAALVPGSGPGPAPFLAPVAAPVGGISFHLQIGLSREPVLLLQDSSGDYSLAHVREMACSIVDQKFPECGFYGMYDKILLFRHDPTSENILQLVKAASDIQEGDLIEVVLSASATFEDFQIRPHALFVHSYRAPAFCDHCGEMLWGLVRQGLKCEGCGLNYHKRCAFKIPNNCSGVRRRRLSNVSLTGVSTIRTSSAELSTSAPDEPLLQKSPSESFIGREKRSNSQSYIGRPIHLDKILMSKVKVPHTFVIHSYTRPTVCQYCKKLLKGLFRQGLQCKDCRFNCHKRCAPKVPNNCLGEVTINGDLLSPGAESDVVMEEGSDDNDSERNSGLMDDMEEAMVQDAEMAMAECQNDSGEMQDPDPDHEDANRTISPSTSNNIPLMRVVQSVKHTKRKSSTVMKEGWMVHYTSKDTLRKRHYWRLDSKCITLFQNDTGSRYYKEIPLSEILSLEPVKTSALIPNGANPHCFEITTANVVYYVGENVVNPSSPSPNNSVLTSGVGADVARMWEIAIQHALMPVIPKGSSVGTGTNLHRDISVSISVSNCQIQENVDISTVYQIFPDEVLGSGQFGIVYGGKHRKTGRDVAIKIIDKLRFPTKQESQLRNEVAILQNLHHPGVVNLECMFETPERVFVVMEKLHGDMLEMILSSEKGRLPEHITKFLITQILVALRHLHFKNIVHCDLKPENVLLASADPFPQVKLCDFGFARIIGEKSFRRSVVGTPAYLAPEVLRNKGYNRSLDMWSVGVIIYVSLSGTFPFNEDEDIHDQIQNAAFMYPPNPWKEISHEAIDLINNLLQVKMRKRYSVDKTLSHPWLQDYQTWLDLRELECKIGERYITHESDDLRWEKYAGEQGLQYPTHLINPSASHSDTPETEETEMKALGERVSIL
Lmaj promast = inhibitors of Leishmania major promastigote growth; Leishmania major promastigotes, resazurin fluorescence viability; inhibition, % at 10 µM; actives 9% (n = 200,000); AID 1063;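 note: promastigotes grown with compound for 44 hours at 28 °C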
Numbers without * were called inactive; x = no result shown; ! = repeats disagree. Cut-off read from the data, not from the text of the source, unless noted: active = inhibition above about 50%; inactive = the rest.

SMILES	Avidin fluor	ABCG2 block	ABCB1 inh	GSH bead fluor	PKD1 inh	Lmaj promast
COc1ccc(C(C(=O)NC2CCCC2)N(Cc2ccccc2)C(=O)CNC(=O)c2ccco2)cc1 (centres undefined)	6	2	0	41	-3	67*
COc1n[nH]c(C(=O)NCc2ccccc2)c1[N+](=O)[O-]	22	1	0	10	-1	-4
O=C(NCc1ccc2c(c1)OCO2)C1CCCN1C(=O)Nc1ccc(F)cc1 (centres undefined)	8	2	1	64	7	92*
Cn1c(=O)n(Cc2ccccc2)c(=O)c2c1nc1n2CCS1	6	3	0	266*	-24	1
O=C(O)/C=C/C(=O)NNc1ncnc2ccccc12	8	x	x	x	x	x
CCOC(=O)C1CCN(Cc2cccc(OC)c2)CC1	11	1	0	29	-5	90*
O=C(NCC1CCCO1)C(c1ccccn1)N(Cc1ccccc1Cl)C(=O)CN1C(=O)c2ccccc2S1(=O)=O (centres undefined)	8	-1	-1	56	5	-4
Cc1cc(SCC(=O)OCC(=O)NC(C)c2ccccc2)c(C)cc1Br (centres undefined)	10	3	1	4	12	51*
Cc1ccccc1C(=O)NC1CC2CCC(C1)N2Cc1ccccc1 (centres undefined)	11	0	0	12	-8	86*
CCN(CC)Cc1c(NC(=O)c2ccccc2)sc(C)c1C	3	5	0	11	0	21
Cc1ccc2c(c1)C(c1ccc(N3CCOCC3)cc1)=NNC(c1cccs1)=N2	19	9	2	10	-2	86*
Cc1ccc(NC(=O)c2c(O)c3ccccc3n(C)c2=O)nc1	10	0	0	6	-3	71*
COc1ccc(/C=C/C(=O)C23CC4CC(CC(C4)C2)C3)cc1CN1CCOCC1	9	2	0	22	-2	66*
Cc1onc(-c2ccccc2Cl)c1C(=O)Nc1ccc(CN2CCCC2)cc1	13	1	0	22	-4	99*
O=c1[nH]c(/C=C/c2cccc3ccccc23)nc2ccccc12	10	2	1	22	-8	3
CCOC(=O)C1(Cc2cccc(OC)c2)CCN(C/C=C/c2ccccc2)CC1	10	0	1	9	0	80*
C=CCn1c(SCC(=O)NCc2ccco2)nc2ccccc2c1=O	10	2	1	25	1	1
O=C(C1CCN(c2ccc(N3CCOCC3)nn2)CC1)N1CCc2ccccc2C1	9	21	1	34	-13	95*
O=S(=O)(Nc1cccc2ncccc12)c1cccs1	11	12	1	24	2	100*
O=S(=O)(c1ccc(Cl)c(NC(=S)N/N=C/c2ccc(O)cc2)c1)N1CCOCC1	16	-1	0	10	-9	88*
Cn1c(N)c(C(=O)COc2ccc(Cl)cc2Cl)c(=O)n(C)c1=O	7	24	-1	10	-9	12
CCOC(=O)CC1C(=O)NCCN1C(=S)Nc1ccccc1 (centres undefined)	16	4	0	5	-1	57*
O=[N+]([O-])c1cc(-c2n[nH]c(-c3ccccc3)n2)cc([N+](=O)[O-])c1	21	79	0	26	18	98*
O=C(CSc1ccccc1[N+](=O)[O-])NC1CCS(=O)(=O)C1 (centres undefined)	5	8	1	18	-12	-3
O=C(O)CSc1c(-c2cccs2)[nH]c2ccccc12	16	0	0	8	-2	-6
SMILES	Avidin fluor	ABCG2 block	ABCB1 inh	GSH bead fluor	PKD1 inh	Lmaj promast
COc1ccc(/C=C/C(=O)c2ccc(O)cc2)cc1CN1CCOCC1	14	7	1	14	12	98*
CCOC(=O)c1cc(=O)cc(C(=O)OCC)o1	17	4	1	21	-10	95*
CC1=NN(C(=O)COc2ccccc2C)C(O)(c2ccc(Cl)cc2)C1 (centres undefined)	8	-2	-1	15	-6	3
CC(C)(C)c1ccc(C(=O)NNc2cc(N3CCCCC3)nc(N3CCCCC3)n2)cc1	175*	1	0	119*	-27	11
Cc1ccc(NC(=O)CSc2nnc(C)c(=O)n2N)c(C)c1	6	0	0	10	4	-6
C=CCc1ccc(OCCCOc2ccc(C)cc2OC)c(OC)c1	19	4	1	11	6	-1
Cc1ccc(N2CC(O)(c3cccs3)[N+]3=C2CCCC3)cc1 (centres undefined)	11	0	0	13	-3	39
Nc1nc(SCC(=O)N2N=C(c3ccc(Cl)cc3)CC2c2ccco2)n[nH]1 (centres undefined)	6	x	x	x	x	x
CC(O)CN(C)CC/C=C1/c2ccccc2CSc2ccccc21 (centres undefined)	5	-2	0	17	4	98*
COc1ccc(-n2nc(C(=O)c3cccs3)cc(-c3nc4ccccc4[nH]3)c2=N)cc1	6	7	0	25	-3	99*
Cc1ccc(-c2csc(NC(=S)NC(=O)c3ccco3)n2)cc1	11	-1	-4	20	6	-8
O=C(COC(=O)C1=COCCO1)NCc1ccc(Cl)cc1	12	-2	-1	16	-1	-5
CCOc1cc(S(=O)(=O)N2CC=C(c3ccc(F)cc3)CC2)c(OCC)cc1-n1cnnn1	8	3	1	5	-2	62*
CCOC(=O)N/N=C\c1ccc([N+](=O)[O-])o1	25	3	0	8	-4	98*
N#C/C(=C\C=C\c1ccccc1[N+](=O)[O-])C(=O)NC1CCCCC1	12	21	1	17	-2	91*
CCn1c(O)c(N=NC(=O)c2cccnc2)c2cc(Br)ccc21	7	x	x	x	x	x
COC(=O)c1cccc(C(=O)N2CCC(CO)(Cc3ccccc3Cl)CC2)c1	3	7	5	13	4	25
C[n+]1ccc(/C=C/c2ccc(Br)cc2)cc1	34	0	0	13	0	86*
CC(C)NCCCOc1ccc(Cl)cc1Br	21	2	1	26	5	94*
Cc1cc(C)nc(Sc2nc(C)nc3c2oc2ccccc23)n1	6	1	0	22	-5	72*
COc1ccc(C2NC(=S)NC3=C2CCc2cc(OC)ccc23)cc1 (centres undefined)	31	2	0	8	-9	63*
O=C(Nc1ccc(Cl)cc1)N1N=CCC1c1ccccc1 (centres undefined)	7	x	x	x	x	x
O=C(CC1C(=O)NCCN1C(=O)Nc1ccccc1)Nc1cccc(Cl)c1 (centres undefined)	10	1	0	13	-7	4
CCN(CC)C(=O)CSc1nnc(CNc2ccc(F)cc2)n1-c1ccccc1	24	2	1	13	-5	-1
c1ccc(CCNc2nc(-c3ccccn3)nc3ccccc23)cc1	5	x	x	x	x	x
